Most compounds without a hit are left out; they make up all but 4.6% or so of the library.
Rtt109 HAT inh – blocks Candida albicans Rtt109/Vps75 acetyltransferase activity. Q5AAJ8. purified Rtt109/Vps75, ThioGlo CoA-SH fluorescence, 4 h. inhibition, % at 34.9 µM. 330,000 tested, 0.16% active. AID 540336;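 active = inhibition of at least 50% in every replicate; inconclusive = best replicate reaches 50% inhibition but some replicates fall short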
M18AAP inhibitor – blocks P. falciparum M18 aspartyl aminopeptidase; recombinant PfM18AAP, H-Glu-NHMec fluorogenic cleavage; inhibition, % at 7.35 µM; 290,000 tested, 1.2% active; AID 1822;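 active = inhibition above the campaign mean inhibition over all tested compounds plus 3 SD, cut at about 28% in these data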;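 also: 0% = plate median of test compound wells and 100% = 2 mM ZnCl2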
ALR inh – human ALR oxidase inhibition via reduced H2O2. 290,000 tested, 3.8% active. P55789. purified ALR, DTT oxidation, H2O2 HRP-luminol luminescence. AID 485317. inhibition, % (concentration not given with the values);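 active = mean replicate inhibition above about 79%, with every replicate also reaching it, limit read from the data; inconclusive = only one of the two criteria met; inactive = mean below limit and not every replicate reaching it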
Target sequence (P55789 whole entry, looked up): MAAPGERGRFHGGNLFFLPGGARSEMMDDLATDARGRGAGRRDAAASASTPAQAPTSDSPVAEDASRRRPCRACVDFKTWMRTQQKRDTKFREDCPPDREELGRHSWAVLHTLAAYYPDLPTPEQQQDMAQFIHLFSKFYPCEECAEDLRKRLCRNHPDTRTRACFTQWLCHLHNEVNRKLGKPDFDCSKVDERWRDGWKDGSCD
FAS-TE inh – blocks the thioesterase domain of human fatty acid synthase; 360,000 tested, 0.67% active; P49327; recombinant FAS-TE, OMFH fluorogenic substrate, fluorescence endpoint; inhibition, % at 15 µM; AID 602261;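 active = compounds whose normalised, plate-corrected inhibition of enzyme fluorescence in the single-dose primary screen is 50% or more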;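 also: 0% = DMSO with enzyme and 100% = substrate without enzyme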
UCH37 DUB inh – human UCH37 deubiquitinating enzyme inhibition. AID 588478. inhibition, % (concentration not given with the values). purified proteasome/UCH37, Ub-AMC cleavage fluorescence. 330,000 tested, 0.33% active;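 active = mean inhibition over replicate wells above about 20%, limit read from the data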;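 also: 0% = compound-free wells with enzyme and 100% = wells lacking proteasome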
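Material: Human UCH37 enzyme supplied as purified proteasome complex | Schedule: 30 min compound-proteasome preincubation then 25 min substrate reaction, room temperature | Detection: AMC fluorescence from Ub-AMC cleavage, excitation 355 nm, emission 460 nm | Benchmarks: Wells without proteasome as full block, compound-free enzyme plus substrate as uninhibited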
HDAC3 inh – human HDAC3 inhibition. recombinant HDAC3, fluorogenic peptide/trypsin coupled, fluorescence. O15379. 320,000 tested, 0.15% active. AID 2718. inhibition, % at 8.3 µM; in the data active = inhibition above about 26%, passing the limit was not always enough; inconclusive = no clear call, values can overlap the other calls
Target sequence (O15379 whole entry, looked up): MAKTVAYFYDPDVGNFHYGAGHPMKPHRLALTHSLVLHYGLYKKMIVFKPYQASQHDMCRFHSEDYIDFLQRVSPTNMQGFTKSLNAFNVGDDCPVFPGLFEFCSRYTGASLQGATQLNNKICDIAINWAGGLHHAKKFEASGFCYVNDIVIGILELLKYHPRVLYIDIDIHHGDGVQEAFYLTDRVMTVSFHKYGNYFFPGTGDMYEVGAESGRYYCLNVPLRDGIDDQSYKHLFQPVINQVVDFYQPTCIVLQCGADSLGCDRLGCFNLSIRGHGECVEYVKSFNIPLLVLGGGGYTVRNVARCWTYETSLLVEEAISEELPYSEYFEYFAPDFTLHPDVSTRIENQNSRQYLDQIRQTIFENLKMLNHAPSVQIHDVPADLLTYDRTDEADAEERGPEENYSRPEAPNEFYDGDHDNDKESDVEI
Starred values were filed as active, the others as inactive; i = inactive; u = inconclusive; x = not tested or not shown.

SMILES	Rtt109 HAT inh	M18AAP inhibitor	ALR inh	FAS-TE inh	UCH37 DUB inh	HDAC3 inh
Cc1cccc(NC(=S)NNC(=O)c2ccc(O)cc2O)c1C	-8	29*	99*	-2	2	-2
CC(C)C[C@H](NC(=O)c1nc[nH]c1C(=O)N[C@@H](CCCCNC(=O)OC(C)(C)C)C(=O)OC(C)(C)C)C(=O)OCc1ccccc1	3	-8	x	20	4	17
O=c1c2c(O)cc(O)cc2oc2c(O)ccc(O[C@H]3O[C@@H](CO)[C@H](O)[C@@H](O)[C@@H]3O)c12	-3	x	20	-8	3	10
Cc1ccsc1C=NNC(=O)c1nnn(-c2nonc2N)c1C(C)C	x	x	x	x	7	x
Cc1nnc(C)n1N=Cc1cccnc1	x	x	x	x	5	x
O=[N+]([O-])c1cc(C=NO)ccc1Sc1ccccc1	x	x	x	x	-1	x
Cc1nc2cccc(C(=O)Oc3ccc([N+](=O)[O-])cc3)c2o1	12	0	97*	7	4	5
C=CCn1cc(/C=C/c2cc[n+](C)cc2)c2ccccc21	6	5	-38	-19	22*	u
Fc1ccc(CSc2ccc(-c3ccco3)nn2)cc1	33	-3	98*	0	-4	-3
COc1cc(N)ccc1NC(=O)c1cccs1	6	-6	99*	-11	1	6
Cc1cccc(C=NNC(=O)c2ccc(Cl)cc2)c1O	x	x	x	x	1	x
CCCC(=O)Nc1ccc2c(c1)nc1n2CCOC1	6	4	0	-11	1	-6
Cn1c(SCC(=O)Nc2ccc(C(N)=O)cc2)nc2c(c1=O)SCC2	7	24	99*	-4	6	7
COc1ccc(OC)c(NC(=O)COC(=O)CCNc2ccccc2OC)c1	5	x	98*	4	2	5
CN(C)C=Nc1sc2c(c1C#N)CCCC2	x	x	x	x	20	x
O=[N+]([O-])c1ccccc1S(=O)(=O)Oc1ccc(C=Nn2cnnc2)cc1	x	x	x	x	2	x
Nc1ccc(-c2nc3ccc(C(=O)O)cc3s2)cc1	5	9	99*	-6	i	i
Nn1c(SCC(=O)Nc2ccc3c(c2)OCCO3)nnc(CCC(=O)O)c1=O	12	-3	93*	-7	-3	3
C=CCNC(=S)NN=Cc1ccc(-c2ccc(Cl)cc2Cl)o1	x	x	x	x	-94	x
CCc1cc(=O)[nH]c(SCc2cccnc2)n1	0	15	98*	-6	5	-7
CCOc1ccc2nc(NC(=S)N(C)C)sc2c1	x	-45	26	8	5	10
CC(C)(C)c1nnc2sc(SCCN3C(=O)c4ccccc4C3=O)nn2c1=O	7	5	99*	1	6	7
O=C(O)c1ccc(N/N=C/C2=Cc3ccccc3OC2)cc1	28	6	98*	11	x	9
CC(C)OC(=O)c1ccc(OC(=O)c2cccnc2)cc1	-10	-5	4	-4	1	47*
O=C(Nc1ccc(F)c(F)c1)C1CCCN(S(=O)(=O)c2cnc[nH]2)C1 (centres undefined)	15	-6	x	-12	4	0
SMILES	Rtt109 HAT inh	M18AAP inhibitor	ALR inh	FAS-TE inh	UCH37 DUB inh	HDAC3 inh
CCn1c(CNC(=O)c2cccs2)nnc1SCC(=O)Nc1ccc(Cl)cc1	-3	8	97*	-3	2	7
COc1cc(C=NNC(=O)c2csc3c2CCCC3)ccc1OCCN1CCOCC1	x	x	x	x	6	x
COc1cccc(NC(=O)c2oc3ccc(S(=O)(=O)N4CCOCC4)cc3c2C)c1	17	-2	82*	6	3	7
Cc1nc2n[nH]c(N)c2c2c1COC(C)(C)C2	2	-22	62	-6	1	-1
Cc1cc(C)nc(Sc2ncnc(N)c2[N+](=O)[O-])n1	6	50*	49	-4	13	-3
O=C(NN=Cc1ccccn1)c1cc(C2CC2)[nH]n1	x	x	x	x	-9	x
CC(C)c1c(C(=O)NN=Cc2ccccc2C(=O)O)nnn1-c1nonc1N	x	x	x	x	7	x
Cc1ccc(S(=O)(=O)Nc2ccc(Br)cc2C=Nn2cnnc2)cc1	x	x	x	x	3	x
O=C(Cc1ccccc1)N1CCN(S(=O)(=O)c2cccc([N+](=O)[O-])c2)CC1	5	-2	1	2	2	-4
COc1ccc(C)cc1N(C(=O)c1ccccc1)c1nc2ccccc2s1	3	2	-5	19	1	4
Fc1ccc(N2CCN(C(=S)NCC3CCCO3)CC2)cc1 (centres undefined)	-7	5	99*	-4	2	-1
O=c1[nH]c(CN2CCN(c3ncccn3)CC2)nc2c(Br)cc(Br)cc12	-7	-1	-2	11	4	-5
Cc1c(C(=O)c2ccc(Cl)cc2[N+](=O)[O-])c2ccccn2c1CCC#N	17	-2	95*	3	6	3
O=C(NN=Cc1cccs1)c1cccc(S(=O)(=O)Nc2ccc(Cl)cc2)c1	x	x	x	x	3	x
O=C(O)/C=C/C(=O)c1c(-c2ccccc2)[nH]c2ccccc12	5	-24	98*	-4	3	3
O=C(C1CCC(=O)N1Cc1ccccc1Cl)N1CCN(c2ccc(F)cc2)CC1 (centres undefined)	-2	2	97*	-7	-2	3
Cc1ccc(NC(=O)CN(C)C(=O)COC(=O)c2ccc(NC(=O)CC#N)cc2)cc1	-5	x	90*	-3	1	1
CN(Cc1ccco1)C(=O)C(Cc1ccccc1)NS(=O)(=O)c1ccc2c(c1)CCC(=O)N2 (centres undefined)	6	2	78*	-4	2	-1
Cc1ccccc1-c1nc(CS(=O)CC(=O)NCc2ccccn2)c(C)o1 (centres undefined)	2	0	98*	-3	2	1
Cc1cccc(NC(=O)CSCC(=O)Nc2ccccc2N2CCCCC2)c1	-4	x	-9	23	-1	16
Cc1ccc(-n2c(SCC(=O)N3CCCC3)nc3c(c2=O)SCC3)cc1	x	1	87*	x	9	0
Cc1ccc(NCc2n[nH]c(=S)n2-c2ccccc2)c(C)c1	-5	11	98*	-6	3	-3
Cc1nn(-c2ccc(F)cc2)c(Cl)c1C=NNC(=O)c1ccc(O)cc1	x	x	x	x	2	x
COCCNC(=S)NN=Cc1ccc2c(c1)OCCO2	x	x	x	x	13	x
CCn1c(C)nc2cc(C(=O)NN=C(C)c3ccccc3O)ccc21	x	x	x	x	-2	x
CCN(CC)c1ccc(C2CC(=O)Nc3cc(OC)c(OC)cc32)cc1 (centres undefined)	23	1	98*	0	6	8
O=c1oc2ccccc2cc1-c1ccc(O)cc1O	-3	5	99*	-9	-12	-4
CN(c1ccc(C(=O)Nc2ccc3c(c2)OCO3)cc1)S(C)(=O)=O	51*	4	-6	-6	2	3

Compound activity deposited in PubChem BioAssay by several laboratories.
